Experimental data: ChEMBL document CHEMBL3286218, “Structure-activity relationship studies of N-methylated and N-hydroxylated spider polyamine toxins as inhibitors of ionotropic glutamate receptors” (J Med Chem, 2014)

How the values were obtained:
Assay type in all cases: cell-based
[1] = target: Glutamate NMDA receptor; Grin1/Grin2a (Rattus norvegicus) (UniProt P35439+Q00959); assay: Inhibition of rat recombinant GluN1/2A expressed in Xenopus oocytes assessed as inhibition of glutamate/glycine-evoked channel current at 100 nM at holding potential of -80 mV by two-electrode voltage clamp technique
Method in brief: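 Single-concentration screen at 100 nM on oocytes expressing GluN1/2A (1:10 cRNA ratio), two-electrode clamp at −80 mV, rt, in frog Ringer's. Percent inhibition of current evoked by 100 μM L-glutamate plus 100 μM glycine, with compound bath-applied in Ringer's.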

[2] = target: Glutamate receptor 1 (Rattus norvegicus) (UniProt P19490); assay: Inhibition of rat recombinant GluA1 expressed in Xenopus oocytes assessed as inhibition of glutamate-induced channel current at 100 nM at holding potential of -80 mV by two-electrode voltage clamp technique
Method in brief: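 Xenopus oocytes injected with GluA1_i cRNA (25 nL of 1 ng/nL), kept 2–4 days at 17 °C in Barth's medium with gentamicin. Two-electrode voltage clamp at room temperature in superfused frog Ringer's (Ba2+-containing, pH 7.6). Current evoked by 300 μM L-glutamate; test compound at 100 nM added by bath, co-applied with agonist. Percent inhibition of the evoked current recorded.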

Glutamate receptor 1 = Glutamate receptor 1 (Rattus norvegicus, UniProt P19490); assay: Inhibition of rat recombinant GluA1 expressed in Xenopus oocytes assessed as inhibition of glutamate-induced channel current at holding potential of -80 mV by two-electrode voltage clamp technique
Method in brief: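 GluA1_i cRNA (25 nL at 1 ng/nL) injected into collagenase-treated oocytes, kept at 17 °C in Barth's medium (pH 7.4) with gentamicin, recorded 2−4 days later. Held at −80 mV, rt, superfused with frog Ringer's (BaCl₂, pH 7.6). Antagonist co-applied with 300 μM L-glutamate at rising concentrations. Curves from 3−8 oocytes fitted to a Hill equation for IC50.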

[3] = target: Glutamate NMDA receptor; Grin1/Grin2a (Rattus norvegicus, UniProt P35439+Q00959); assay: Inhibition of rat recombinant GluN1/2A expressed in Xenopus oocytes assessed as inhibition of glutamate/glycine-evoked channel current at holding potential of -80 mV by two-electrode voltage clamp technique
Method in brief: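 Oocytes were injected with GluN1/N2A cRNA at a 1:10 ratio (25 nL at 0.5 ng/nL), incubated at 17 °C in Barth's medium with gentamicin, and recorded after 2−4 days. Clamp at −80 mV, rt, in frog Ringer's (BaCl₂, pH 7.6). Increasing antagonist was co-applied with 100 μM L-glutamate plus 100 μM glycine. IC50 came from a Hill fit over 3−8 oocytes.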

Rattus norvegicus = species: Rattus norvegicus; assay: Selectivity ratio of IC50 for rat recombinant GluN1/2A expressed in Xenopus oocytes to IC50 for rat recombinant GluA1 expressed in Xenopus oocytes

Sequence of Glutamate receptor 1 (P19490 whole entry, the tested form may be a part): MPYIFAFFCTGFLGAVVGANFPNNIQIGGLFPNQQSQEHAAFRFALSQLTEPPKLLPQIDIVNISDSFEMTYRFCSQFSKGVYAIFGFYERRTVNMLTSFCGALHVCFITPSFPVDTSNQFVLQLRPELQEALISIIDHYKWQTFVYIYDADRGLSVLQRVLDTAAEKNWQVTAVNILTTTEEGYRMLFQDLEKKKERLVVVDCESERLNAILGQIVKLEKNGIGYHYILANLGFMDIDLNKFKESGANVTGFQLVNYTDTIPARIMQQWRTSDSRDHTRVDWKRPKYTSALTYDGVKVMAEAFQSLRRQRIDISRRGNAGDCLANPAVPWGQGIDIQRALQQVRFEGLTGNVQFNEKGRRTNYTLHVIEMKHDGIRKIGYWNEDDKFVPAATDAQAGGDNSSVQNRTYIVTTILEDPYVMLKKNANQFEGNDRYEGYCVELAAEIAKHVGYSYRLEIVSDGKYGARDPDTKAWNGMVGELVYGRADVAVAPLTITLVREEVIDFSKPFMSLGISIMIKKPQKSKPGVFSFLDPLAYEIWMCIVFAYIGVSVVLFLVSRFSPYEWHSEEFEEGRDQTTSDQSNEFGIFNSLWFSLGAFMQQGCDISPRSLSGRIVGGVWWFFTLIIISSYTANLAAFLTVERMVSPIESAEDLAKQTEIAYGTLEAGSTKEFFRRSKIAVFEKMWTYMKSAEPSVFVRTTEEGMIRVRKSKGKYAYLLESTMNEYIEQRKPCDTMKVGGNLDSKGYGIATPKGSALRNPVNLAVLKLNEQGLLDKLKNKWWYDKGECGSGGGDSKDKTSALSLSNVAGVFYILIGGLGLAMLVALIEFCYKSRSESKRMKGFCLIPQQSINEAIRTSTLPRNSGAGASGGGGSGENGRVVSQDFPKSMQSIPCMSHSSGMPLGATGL
Sequence of Glutamate receptor 1 (Rattus norvegicus) (P19490 whole entry, the tested form may be a part): as above

| Structure (SMILES) | inhibition [1] [%] | inhibition [2] [%] | IC50 (Glutamate receptor 1) [nM] | IC50 [3] [nM] | Ratio IC50 (Rattus norvegicus) |
| --- | --- | --- | --- | --- | --- |
| NCCCNCCCCNCCCNCCCNCCCNC(=O)Cc1c[nH]c2ccccc12 | > 90 | – | – | – | – |
| CN(CCCC[C@H](N)C(=O)NCCCCCNC(=O)[C@H](CC(N)=O)NC(=O)Cc1c[nH]c2ccccc12)CCCNC(=O)[C@@H](N)CCCNC(=N)N | < 20 | > 40 | – | – | – |
| C[N+](C)(CCCC[C@H](N)C(=O)NCCCCCNC(=O)[C@H](CC(N)=O)NC(=O)Cc1c[nH]c2ccccc12)CCCNC(=O)[C@@H](N)CCCNC(=N)N | < 20 | > 40 | – | – | – |
| NCCCNCCCCNCCCNCCCN(O)CCCNC(=O)Cc1c[nH]c2cccc(O)c12 | > 90 | – | – | – | – |
| C[N+](C)(CCCC[C@H](N)C(=O)NCCCCCNC(=O)[C@H](CC(N)=O)NC(=O)Cc1c[nH]c2cccc(O)c12)CCCNC(=O)[C@@H](N)CCCNC(=N)N | < 20 | > 40 | 123 | 3850 | – |
| CN(CCCC[C@H](N)C(=O)NCCCCCNC(=O)[C@H](CC(N)=O)NC(=O)Cc1c[nH]c2cccc(O)c12)CCCNC(=O)[C@@H](N)CCCNC(=N)N | < 20 | > 40 | 52 | 1630 | – |
| N=C(N)NCCC[C@H](N)C(=O)NCCCNCCCC[C@H](N)C(=O)NCCCCCNC(=O)[C@H](CC(N)=O)NC(=O)Cc1c[nH]c2cccc(O)c12 | < 20 | 84 | 15 | 387 | 26 |
| NCCCNCCCCNCCCNCCCNCCCNC(=O)Cc1ccc(O)cc1O | > 90 | – | – | – | – |
| N=C(N)NCCC[C@H](N)C(=O)NCCCNCCCC[C@H](N)C(=O)NCCCCCNC(=O)[C@H](CC(N)=O)NC(=O)Cc1c[nH]c2ccccc12 | < 20 | 81 | – | – | – |
| NCCCNCCCCNCCCNCCCNCCCNC(=O)Cc1c[nH]c2cccc(O)c12 | > 90 | – | – | – | – |
| NCCCNCCCCNCCCNCCCN(O)CCCNC(=O)Cc1c[nH]c2ccccc12 | > 90 | – | 11 | 12 | – |
